Laboratory results as given in ChEMBL document CHEMBL1129543, “Synthesis and evaluation of N-(phenylacetyl)trifluoromethanesulfonamides as anticonvulsant agents” (J Med Chem, 1996).

How the values were obtained:
Mus musculus [1] = assay: Anti-seizure activity was evaluated by Maximal electroshock seizure (MES) test at dose 300 mg/kg after 0.5 hours; ++ denotes antiseizure activity; assay type: functional, organism-based; parameters: dose 300 mg/kg
In short: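 Phase I screen in mice: ip injection at 30, 100, 300 and 600 mg/kg in 30% PEG 400 (0.01 mL/g). Test run 0.5 h and 4 h after dosing. 60-Hz AC, 50 mA, via corneal electrodes for 0.2 s. Protection means abolition of hind-leg tonic extension. Scored ++++ to + for activity at 30 to 600 mg/kg.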

Mus musculus [2] = assay: Anti-seizure activity was evaluated by Neurologic toxicity (rotarod test) at dose 300 mg/kg after 0.5 hours; ++ denotes antiseizure activity; assay type: functional, organism-based; parameters: dose 300 mg/kg
In short: (§1)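 Phase I neurotoxicity in mice by rotorod ataxia test. Compound given ip at 30, 100, 300 or 600 mg/kg in 30% PEG 400, read 0.5 h and 4 h after. Scored ++++ to + for toxicity at 30 to 600 mg/kg; - means no toxicity.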

Mus musculus [3] = assay: Anti-seizure activity was evaluated by Neurologic toxicity (rotarod test) at dose 600 mg/kg after 4.0 hours; + denotes neurotoxicity; assay type: functional, organism-based; parameters: dose 600 mg/kg; in short: as §1
Mus musculus [4] = assay: Anti-seizure activity was evaluated by Subcutaneous pentylenetetrazole seizure test at dose 300 mg/kg after 4.0 hours; ++ denotes antiseizure activity; assay type: functional, organism-based; parameters: dose 300 mg/kg
In short: (§2)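 Phase I screen in mice: ip dosing at 30, 100, 300 and 600 mg/kg in 30% PEG 400, read 0.5 h and 4 h after. Pentylenetetrazol given sc at CD97 (85 mg/kg). Protection means no clonic spasm of at least 5 s over 30 min. Scored ++++ to + for 30 to 600 mg/kg.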

Mus musculus [5] = assay: (§3) Median effective dose was evaluated by Maximal electroshock seizure test through intraperitoneal administration; assay type: functional; details: ip
In short: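 Phase II in mice, ip dosing in 30% PEG 400. Groups of 6-12 mice per dose until at least three points fall in 10-90% protection.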

Mus musculus [6] = assay: Median effective dose was evaluated by subcutaneous pentylenetetrazole seizure test through intraperitoneal administration; assay type: functional
In short: (§4)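 Phase II in mice, ip dosing in 30% PEG 400. Groups of 6-12 mice per dose until at least three points fall in 10-90% protection. […] MES: 50 mA, 0.2 s corneal. scMet: pentylenetetrazol 85 mg/kg sc.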

Mus musculus [7] = assay: Median toxic dose was evaluated by […] through intraperitoneal administration; assay type: functional
Mus musculus [8] = organism: Mus musculus; assay: Time to peak activity was evaluated by Maximal electroshock seizure test in hours; assay type: functional
Mus musculus [9] = organism: Mus musculus; assay: Time to peak toxicity was evaluated by Maximal electroshock seizure test in hours; assay type: functional
Rattus norvegicus [10] = organism: Rattus norvegicus; assay: Protective index (TD50/ED50) was determined against MES induced seizure in rat.; assay type: functional
In short: (§5)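 Oral dosing in 30% PEG 400: phase IV in mice (0.01 mL/g), phase VI in Sprague-Dawley rats (0.004 mL/g). ED50/TD50 found as in phase II, at the stated time of peak effect. MES current 50 mA in mice, 150 mA in rats. Toxicity by rotorod in mice; positional sense, gait and stance in rats. PI = TD50/ED50.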

Rattus norvegicus [11] = organism: Rattus norvegicus; assay: Protective index (TD50/ED50) was determined against scMet induced seizure in rat.; assay type: functional; in short: as §5
Mus musculus [12] = assay: Inhibition of seizures induced in mice by a convulsant dose of up to 300 mg/kg; d= No protection; assay type: functional, organism-based; parameters: dose 300 mg/kg
In short: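 Convulsant (bicuculline, picrotoxin, strychnine or PTZ) given at CD97 as a 0.5% solution. Observed 30 min (45 min for picrotoxin). PI uses ip mouse TD50.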

Mus musculus [13] = assay: Inhibition of picrotoxin-induced seizures in mice by ip administration up to 300 mg/kg (d=No protection); assay type: functional, organism-based; parameters: dose 300 mg/kg
In short: (§6)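 Phase V differentiation in mice: test drug given ip at time of peak therapeutic effect, then the CD₉₇ of each convulsant (picrotoxin, bicuculline, strychnine) given ip as a 0.5% solution; observation 30 min for bicuculline and strychnine, 45 min for picrotoxin. Drug in 30% PEG 400, 0.01 mL/g. ED₅₀ with 95% confidence intervals from ≥3 points in the 10-90% protection range, groups of 6-12 mice.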

Mus musculus [14] = assay: Inhibition of seizures induced in mice by a convulsant dose of strychnine through ip administration; assay type: functional; in short: as §6
Mus musculus [15] = organism: Mus musculus; assay: Anti-seizure activity was evaluated by Neurologic toxicity (rotarod test) after 4.0 hours; - denotes no antiseizure activity; assay type: functional, organism-based; in short: as §1
Mus musculus [16] = assay: Anti-seizure activity was evaluated by Neurologic toxicity (rotarod test) at dose 600 mg/kg after 0.5 hours; + denotes neurotoxicity; assay type: functional, organism-based; parameters: dose 600 mg/kg; in short: as §1
Mus musculus [17] = assay: Anti-seizure activity was evaluated by Subcutaneous pentylenetetrazole seizure test at dose 600 mg/kg after 0.5 hours; + denotes neurotoxicity; assay type: functional, organism-based; parameters: dose 600 mg/kg; in short: as §2
Mus musculus [18] = assay: as §3; assay type: functional; details: ip; in short: as §4; remark: listed apart in the source
Mus musculus [19] = assay: Median Effective dose was evaluated by Maximal electroshock seizure (MES) test in mice by oral administration; assay type: functional
Mus musculus [20] = assay: Median Effective dose was evaluated by Subcutaneous pentylenetetrazole seizure test in mice by oral administration; assay type: functional
Mus musculus [21] = organism: Mus musculus; assay: Median hypnotic dose was evaluated by loss of righting reflex; assay type: functional
Mus musculus [22] = assay: Median lethal dose was evaluated by mortality after 24 hr through ip injection administration; d= Hypnosis and death occurred; assay type: ADME, organism-based; details: in vivo
In short: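 Mice were dosed ip in 30% PEG 400. Mortality was scored 24 h after injection in groups of eight. The 24-h LD₅₀ was derived as for the ED₅₀/TD₅₀, with 95% confidence intervals.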

Mus musculus [23] = assay: […] was evaluated by Neurologic toxicity (rotarod test) in mice by oral administration; assay type: functional
In short: as §5, with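 “in rats. PTZ sc 85 mg/kg in mice, 70 mg/kg in rats. Toxicity by” for “in rats. Toxicity by”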

Mus musculus [24] = assay: Time to peak effect in mice was evaluated by Maximal electroshock seizure (MES) test in hours by oral administration; assay type: functional
In short: as §5, with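 “in rats. PTZ sc 85 mg/kg in mice, 70 mg/kg in rats. Toxicity by” for “in rats. Toxicity by”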

Mus musculus [25] = assay: Time to peak effect in mice was evaluated by Neurologic toxicity (rotarod test) in hours by oral administration; assay type: functional
In short: as §5, with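 “in rats. PTZ sc 85 mg/kg in mice, 70 mg/kg in rats. Toxicity by” for “in rats. Toxicity by”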

Mus musculus [26] = assay: Time to peak effect in mice was evaluated by Subcutaneous pentylenetetrazole seizure test in hours by oral administration; assay type: functional
In short: as §5, with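 “in rats. PTZ sc 85 mg/kg in mice, 70 mg/kg in rats. Toxicity by” for “in rats. Toxicity by”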

Rattus norvegicus [27] = assay: Median Effective dose was evaluated by Maximal electroshock seizure (MES) test in Rats by oral administration; assay type: functional
Rattus norvegicus [28] = assay: Median Effective dose was evaluated by Subcutaneous pentylenetetrazole seizure test in Rats by oral administration up to 40 mg/kg; b=no protection; assay type: functional, organism-based; parameters: dose 40 mg/kg
In short: as §5, with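 “in rats. PTZ sc 85 mg/kg in mice, 70 mg/kg in rats. Toxicity by” for “in rats. Toxicity by”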

Rattus norvegicus [29] = organism: Rattus norvegicus; assay: Induction of p-nitroanisole-O-dimethylase enzyme was evaluated in units of nmol/min per mg liver of chronic treated rats; assay type: functional
In short: (§7)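 Rats (eight per group) given 6 mg/kg po daily, then kept on the same regimen 2 more days. Weights taken on day 7. On day 8 rats decapitated; livers perfused with 0.9% NaCl, weighed and homogenized in 0.25 M sucrose. Microsomal assays per Franklin and Estabrook. Values given as average and deviation.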

Rattus norvegicus [30] = organism: Rattus norvegicus; assay: zInduction of NADPH cytochrome C reductase enzyme was evaluated in units of nmol/min per mg liver of chronic treated rats; assay type: functional; in short: as §7
Rattus norvegicus [31] = assay: […] was evaluated by Neurologic toxicity (rotarod test) in Rats by oral administration; assay type: functional
Rattus norvegicus [32] = assay: Time to peak effect in Rats was evaluated by Maximal electroshock seizure (MES) test in hours by oral administration; assay type: functional
In short: as §5, with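 “in rats. PTZ sc 85 mg/kg in mice, 70 mg/kg in rats. Toxicity by” for “in rats. Toxicity by”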

Rattus norvegicus [33] = assay: Time to peak effect in Rats was evaluated by Subcutaneous pentylenetetrazole seizure test in hours by oral administration; assay type: functional
In short: as §5, with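 “in rats. PTZ sc 85 mg/kg in mice, 70 mg/kg in rats. Toxicity by” for “in rats. Toxicity by”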

Rattus norvegicus [34] = organism: Rattus norvegicus; assay: Total liver Protein up to 7th day was evaluated in mg/liver of chronic treated rats; assay type: functional; in short: as §7
Rattus norvegicus [35] = assay: The loss of righting reflex time was evaluated in acute control rats by hexobarbital injection at a hypnotic dose 100 mg/kg; assay type: functional
In short: (§8)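 Rats, eight per group, dosed po daily: vehicle for 4 days then 6 mg/kg on day 5 (acute), or 6 mg/kg daily for 5 days (chronic). Hexobarbital 100 mg/kg ip on day 6. Loss-of-righting-reflex time recorded to the nearest minute; group mean taken.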

Rattus norvegicus [36] = assay: The loss of righting reflex time was evaluated in chronic treated rats by hexobarbital injection at a hypnotic dose 100 mg/kg; assay type: functional; in short: as §8
Rattus norvegicus [37] = organism: Rattus norvegicus; assay: Total body weight up to 7th day was evaluated in grams of chronic treated rats; assay type: functional; in short: as §7
Rattus norvegicus [38] = assay: Time to peak effect in Rats was evaluated by Neurologic toxicity (rotarod test) in hours by oral administration; assay type: functional
Rattus norvegicus [39] = organism: Rattus norvegicus; assay: Induction of cytochrome P-450 enzyme was evaluated in units of nmol of enzyme/mg liver of chronic treated rats

COc1ccc(CC(=O)NS(=O)(=O)C(F)(F)F)cc1
Activity (Mus musculus [1]): Antiseizure activity | Activity (Mus musculus [2]): Antiseizure activity | Activity (Mus musculus [3]): Antiseizure activity | Activity (Mus musculus [4]): Antiseizure activity | ED50 (Mus musculus [5]): 33 mg/kg | ED50 (Mus musculus [6]): 53 mg/kg | TD50 (Mus musculus [7]): 557 mg/kg | TPE (Mus musculus [8]): 2 | TPE (Mus musculus [9]): 0.5 | PI (Rattus norvegicus [10]): 17 | PI (Rattus norvegicus [11]): 10

O=C(Cc1ccccc1)NS(=O)(=O)C(F)(F)F
ED50 (Mus musculus [12]): No protection | ED50 (Mus musculus [13]): No protection | ED50 (Mus musculus [14]): 56 mg/kg | Activity (Mus musculus [15]): No activity | Activity (Mus musculus [16]): Antiseizure activity | Activity (Mus musculus [17]): Antiseizure activity | ED50 (Mus musculus [18]): 6.2 mg/kg | ED50 (Mus musculus [6]): 10 mg/kg | ED50 (Mus musculus [19]): 8.4 mg/kg | ED50 (Mus musculus [20]): 60 mg/kg | HD50 (Mus musculus [21]): 522 mg/kg | LD50 (Mus musculus [22]): No protection | TD50 (Mus musculus [23]): > 1000 mg/kg | TD50 (Mus musculus [7]): 329 mg/kg | TPE (Mus musculus [8]): 6 | TPE (Mus musculus [24]): 8 h | TPE (Mus musculus [25]): 24 h | TPE (Mus musculus [26]): 8 h | TPE (Mus musculus [9]): 24 | ED50 (Rattus norvegicus [27]): 6.1 mg/kg | ED50 (Rattus norvegicus [28]): No protection | Induction (Rattus norvegicus [29]): 0.36 | Induction (Rattus norvegicus [30]): 109.9 | TD50 (Rattus norvegicus [31]): 40 mg/kg | TPE (Rattus norvegicus [32]): 8 h | TPE (Rattus norvegicus [33]): 8 h | Protein (Rattus norvegicus [34]): 40.4 | Sleep time (Rattus norvegicus [35]): 33 | Sleep time (Rattus norvegicus [36]): 51 | PI (Rattus norvegicus [10]): 53 | PI (Rattus norvegicus [11]): 34 | Weight (Rattus norvegicus [37]): 128.8 | TPE (Rattus norvegicus [38]): 24 h | Induction (Rattus norvegicus [39]): 0.41
